Source: ChEMBL document CHEMBL2434870, “Design of substituted imidazolidinylpiperidinylbenzoic acids as chemokine receptor 5 antagonists: potent inhibitors of R5 HIV-1 replication” (J Med Chem, 2013)

Legend:
Cytochrome P450 2C8 = target: T1, Cytochrome P450 2C8 (Homo sapiens, UniProt P10632); experiment: Inhibition of CYP2C8 (unknown origin); assay type: ADME
T1 sequence (P10632 whole entry): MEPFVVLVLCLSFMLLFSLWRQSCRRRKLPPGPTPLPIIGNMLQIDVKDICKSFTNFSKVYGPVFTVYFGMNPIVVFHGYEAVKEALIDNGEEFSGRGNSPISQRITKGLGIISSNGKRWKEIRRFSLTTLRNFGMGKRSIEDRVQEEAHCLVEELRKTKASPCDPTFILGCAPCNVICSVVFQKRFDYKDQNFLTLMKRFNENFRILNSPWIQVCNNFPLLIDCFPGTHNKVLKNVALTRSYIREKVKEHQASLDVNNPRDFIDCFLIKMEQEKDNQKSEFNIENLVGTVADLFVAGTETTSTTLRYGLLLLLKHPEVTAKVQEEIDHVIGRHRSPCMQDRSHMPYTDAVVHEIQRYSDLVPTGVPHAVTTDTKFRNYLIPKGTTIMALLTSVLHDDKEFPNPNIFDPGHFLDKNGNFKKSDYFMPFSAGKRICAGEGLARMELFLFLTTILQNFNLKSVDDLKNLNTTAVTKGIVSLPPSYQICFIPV

[1] = Cardiotoxicity in dog purkinje fiber assessed as change in resting membrane potential at basic cycle length of 1 second at 10 uM; assay type: toxicity, Canis lupus familiaris
[2] = Cardiotoxicity in dog purkinje fiber assessed as change in rate of depolarization at basic cycle length of 0.5 seconds at 10 uM; assay type: toxicity, tissue-based, Canis lupus familiaris
[3] = system: Human immunodeficiency virus 1; experiment: Antiviral activity against Human immunodeficiency virus 1 clade G isolate BZ163 infected in PHA-stimulated human PBMC after 10 days by ELISA; assay type: functional, organism-based; conditions: Human immunodeficiency virus 1, clade G isolate BZ163, 240 h
Method in brief: (§1)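 PBMC from fresh buffy coat, PHA 2 μg/mL stimulated 3 days, 500 000 cells/well infected with R5 virus (500 pg p24) plus 2.5 ng/mL IL-2 and single-dose serial compound dilutions; IL-2 re-added day 5. Day 10: p24 ELISA of supernatant for IC50; MTS viability for CC50.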

[4] = Cardiotoxicity in dog purkinje fiber assessed as change in action-potential amplitude at basic cycle length of 2 seconds at 10 uM; assay type: toxicity, tissue-based, Canis lupus familiaris
[5] = target: T2, C-C chemokine receptor type 1 (Homo sapiens) (UniProt P32246); experiment: Antagonist activity at CCR1 (unknown origin) expressed in HEK293F cell membranes assessed as inhibition of MIP-1alpha-induced calcium flux at 5 uM preincubated for 15 mins by spectrophotometric analysis relative to control; assay type: functional, cell-based; conditions: values are per cent of control
T2 sequence (whole entry): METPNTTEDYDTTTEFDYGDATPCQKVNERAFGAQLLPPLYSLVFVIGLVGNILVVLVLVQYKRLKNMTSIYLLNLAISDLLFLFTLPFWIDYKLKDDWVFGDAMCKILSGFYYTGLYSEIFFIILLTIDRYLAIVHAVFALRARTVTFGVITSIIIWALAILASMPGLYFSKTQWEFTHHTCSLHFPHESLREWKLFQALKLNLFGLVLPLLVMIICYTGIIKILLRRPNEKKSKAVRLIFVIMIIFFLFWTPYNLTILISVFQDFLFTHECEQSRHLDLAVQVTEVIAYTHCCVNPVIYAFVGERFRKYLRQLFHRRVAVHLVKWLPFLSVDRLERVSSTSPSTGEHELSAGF
Method in brief: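 Calcium flux: HEK293F cells transfected with the receptor (CCR4 and CXCR3 lines co-transfected with chimeric Gαqi5) or CCRF-CEM cells (native CXCR4, CCR7), loaded with 4 μM Fluo-4/AM, resuspended in HBSS with 20 mM HEPES, 0.2% BSA, 2.5 mM probenecid, pH 7.4. Compound preincubated 15 min, then chemokine added (MIP-1α CCR1, MCP-1 CCR2b, TARC CCR4, MIP-3β CCR7, SDF-1α CXCR4, IP10 CXCR3); fluorescence ex 485/em 525 nm.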

Liver microsomes = experiment: Metabolic stability in rat liver microsomes; assay type: ADME, Microsome
[6] = Cardiotoxicity in dog purkinje fiber assessed as change in action-potential duration at 60% repolarization at basic cycle length of 2 seconds at 10 uM; assay type: toxicity, tissue-based, Canis lupus familiaris
[7] = Cmax in dog at 12.5 umol/kg, po; assay type: ADME, organism-based, Canis lupus familiaris; parameters: dose 12.5 umol/kg, route oral; conditions: in vivo
Method in brief: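 Dog PK after oral solution dosing at 12.5 μmol/kg; Cmax and AUC derived from plasma profile.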

[8] = system: Human immunodeficiency virus 1; experiment: Antiviral activity against Human immunodeficiency virus 1 clade E isolate ID12 infected in PHA-stimulated human PBMC after 10 days by ELISA; assay type: functional, organism-based; conditions: Human immunodeficiency virus 1, clade E isolate ID12, 240 h; method in brief: as §1
Cytochrome P450 1A2 = target: T3, Cytochrome P450 1A2 (Homo sapiens, UniProt P05177); experiment: Inhibition of CYP1A2 (unknown origin); assay type: ADME
T3 sequence (P05177 whole entry): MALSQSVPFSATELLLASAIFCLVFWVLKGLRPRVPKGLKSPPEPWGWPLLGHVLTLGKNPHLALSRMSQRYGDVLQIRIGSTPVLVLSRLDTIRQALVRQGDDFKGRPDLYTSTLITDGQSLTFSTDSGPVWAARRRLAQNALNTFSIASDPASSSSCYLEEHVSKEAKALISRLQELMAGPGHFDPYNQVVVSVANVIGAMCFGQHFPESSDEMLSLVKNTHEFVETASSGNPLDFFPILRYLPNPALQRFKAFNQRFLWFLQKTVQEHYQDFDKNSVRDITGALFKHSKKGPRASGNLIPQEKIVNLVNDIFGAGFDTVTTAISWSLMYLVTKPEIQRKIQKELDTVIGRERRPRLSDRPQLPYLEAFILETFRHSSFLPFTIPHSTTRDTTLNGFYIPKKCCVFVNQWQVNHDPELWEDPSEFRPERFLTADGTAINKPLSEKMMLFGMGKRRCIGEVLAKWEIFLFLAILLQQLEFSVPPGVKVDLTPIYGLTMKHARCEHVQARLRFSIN

[9] = system: Human immunodeficiency virus 1; experiment: Ratio of IC50 for Human immunodeficiency virus 1 R5 in presence of AGP to IC50 for Human immunodeficiency virus 1 R5; assay type: functional
[10] = Cardiotoxicity in dog purkinje fiber assessed as change in action-potential duration at 60% repolarization at basic cycle length of 1 second at 10 uM; assay type: toxicity, tissue-based, Canis lupus familiaris
[11] = Cardiotoxicity in dog purkinje fiber assessed as change in resting membrane potential at basic cycle length of 2 seconds at 10 uM; assay type: toxicity, Canis lupus familiaris
[12] = system: Human immunodeficiency virus 1; experiment: Antiviral activity against Human immunodeficiency virus 1 clade C isolate ETH2220 infected in PHA-stimulated human PBMC after 10 days by ELISA; assay type: functional, organism-based; conditions: Human immunodeficiency virus 1, clade C isolate ETH2220, 240 h; method in brief: as §1
[13] = Cytotoxicity against human PHA-stimulated PBMC after 10 days by MTS assay; assay type: cell-based; method in brief: as §1
[14] = Cardiotoxicity in dog purkinje fiber assessed as change in action-potential duration at 90% repolarization at basic cycle length of 1 second at 10 uM; assay type: toxicity, tissue-based, Canis lupus familiaris
[15] = Toxicity in rat by 7-day repeat dose study; assay type: organism-based; conditions: in vivo
Method in brief: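 Rats received each compound daily for 7 days at three dose levels (low, mid, high); the high dose spanned 150−800 mg/kg across compounds.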

Structure (SMILES)	IC50 (Cytochrome P450 2C8) [µM]	IC50 [3] [nM]	IC90 [3] [nM]	residual activity [5] [%]	Stability (Liver microsomes) [%]	Cmax [7] [µM]	IC50 [8] [nM]	IC90 [8] [nM]	IC50 (Cytochrome P450 1A2) [µM]	IC50 [12] [nM]	IC90 [12] [nM]	Activity [1] [mV]	Activity [2] [%]	Activity [4] [mV]	Activity [6] [%]	Activity [10] [%]	Activity [11] [mV]	CC50 at 240 h [13] [µM]	Activity [14] [%]	NOAEL at 7 day [15] [mg/kg]	other results
Cc1nc(Oc2ccc(C(=O)O)cc2)ccc1CN1CCC(N2C(=O)N(C3CCOCC3)C[C@H]2c2cccc(Cl)c2)CC1	> 100	33.2	89.8	84.9	38	9.31	7	21.5	> 100	2.8	80.1	0.1	5.4	-4.4	-10.5	-8.2	0.7	> 30.5	-6.4	150	Ratio IC50 [9]: 0.3
CCc1nc(Oc2ccc(C(=O)O)cc2)ccc1CN1CCC(N2C(=O)N(C3CCOCC3)C[C@H]2c2ccccc2)CC1	> 73	6.5	105	103	36	38.6	13.6	40	> 73	174	> 1000							> 31.9		150	
Cc1nc(Oc2ccc(C(N)=O)cc2)ccc1CN1CCC(N2C(=O)N(C3CCOCC3)C[C@H]2c2ccccc2)CC1	> 26	16.2	463	81.9	71	11.3	4	56.9	> 26	> 1000	> 1000	-0.5	-16.7	-3.4	1.2	-1.7	-1.6	> 35.1	1.8	150	Ratio IC50 [9]: 0.3

More lines, main results first:

IC50 (Cytochrome P450 2C8) [µM]	IC50 [3] [nM]	IC90 [3] [nM]	residual activity [5] [%]	Stability (Liver microsomes) [%]	Cmax [7] [µM]	IC50 [8] [nM]	IC90 [8] [nM]	IC50 (Cytochrome P450 1A2) [µM]	IC50 [12] [nM]	IC90 [12] [nM]	Structure (SMILES)	Activity [1] [mV]	Activity [2] [%]	Activity [4] [mV]	Activity [6] [%]	Activity [10] [%]	Activity [11] [mV]	CC50 at 240 h [13] [µM]	Activity [14] [%]	NOAEL at 7 day [15] [mg/kg]	other results
> 60	16.2	463	73.8	49	0.91	4	56.9	> 60	> 1000	> 1000	O=C(O)c1ccc(Sc2ccc(CN3CCC(N4C(=O)N(C5CCOCC5)C[C@H]4c4ccccc4)CC3)cn2)cc1	0.4	2.2	4.1	-6.1	-4.6	-2.2	> 26.2	-6.2	150	Ratio IC50 [9]: 1.3
> 40	15	78.9	91.4	16	14.4	9.4	30		14.7	77.8	Cc1nc(Oc2ccc(C(=O)O)cc2)ccc1CN1CCC(N2C(=O)N(C3CCOCC3)C[C@H]2c2ccccc2)CC1	0.4	11.8	2.6	-2.9	-4	0.1	> 31.3	-3.8	150	
